Measured values: ChEMBL document CHEMBL1153830, “Treatment of a clinically relevant plant-pathogenic fungus with an agricultural azole causes cross-resistance to medical azoles and potentiates caspofungin efficacy” (2007)
In brackets after ≈: the same amount, converted by molar mass. Activity calls are given as the source filed them. The rule behind the calls is not given here.

What was measured:
[1] = test system: Colletotrichum graminicola; test: Fungicidal activity against tebuconazole-nonadapted wild type Colletotrichum graminicola CgM2 assessed as inhibition of radial growth rate at 23 degC in darkness; type: functional; conditions: for EC50: Colletotrichum graminicola, CgM2, read-out: ED50 (the source's name)
Outline: (§1)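 Radial growth on solid complete medium, 23°C, darkness. Colony diameters were read at 3 and 6 days after inoculation and compared with drug-free control plates. Azoles and picoxystrobin were dissolved in 12% (wt/vol) Cremophor EL and tested at 0–2.5 μg/ml. Caspofungin, amphotericin B and nystatin were dissolved in water and tested from 0.00025 μg/ml; caspofungin plates used sucrose (10 mg/ml) in place of glucose.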

[2] = test system: Colletotrichum graminicola; test: Fungicidal activity against tebuconazole-adapted wild type Colletotrichum graminicola CgM2 assessed as inhibition of radial growth rate at 23 degC in darkness; type: functional; conditions: for EC50: Colletotrichum graminicola, CgM2, read-out: ED50 (the source's name); outline: as §1
[3] = test system: Colletotrichum graminicola; test: Ratio of ED50 for tebuconazole-adapted wild type Colletotrichum graminicola CgM2 to ED50 for tebuconazole-nonadapted wild type Colletotrichum graminicola CgM2; type: functional
Outline: (§2)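 Values came from logit transformation and linear regression, with confidence intervals at α = 0.05. Ratios compare tebuconazole-adapted with nonadapted CgM2.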

[4] = test system: Colletotrichum graminicola; test: Ratio of ED90 for tebuconazole-adapted wild type Colletotrichum graminicola CgM2 to ED90 for tebuconazole-nonadapted wild type Colletotrichum graminicola CgM2; type: functional; outline: as §2
[5] = test system: Colletotrichum graminicola; test: Fungicidal activity against compound-nonadapted wild type Colletotrichum graminicola CgM2 assessed as inhibition of radial growth rate at 30 ppm at 23 degC in darkness after 7 days; type: functional, organism-based
Outline: (§3)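 Isolate CgM2: 1 × 10^6 conidia grown in 50 ml liquid complete medium (CM), 7 days in darkness at 23°C. Adapted lines were passed through tebuconazole at 1, 5 and 20 μg/ml, then kept on CM plates containing 5 and 8 μg/ml (4 weeks each) and finally 30 μg/ml. Radial growth on CM plates was compared with that of the nonadapted strain.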

[6] = test system: Colletotrichum graminicola; test: Fungicidal activity against compound-adapted wild type Colletotrichum graminicola CgM2 assessed as inhibition of radial growth rate at 30 ppm at 23 degC in darkness after 7 days; type: functional, organism-based; outline: as §3
[7] = test system: Colletotrichum graminicola; test: Fungicidal activity against tebuconazole-adapted wild type Colletotrichum graminicola CgM2 infected in excised human skin assessed as inhibition of invasive colonized hyphal growth at dermis at ED50 after 4 days by Uvitex-2B staining-based fluorescence microscopy; type: functional, organism-based
Outline: (§4)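 Excised human skin from reduction mammoplasty, all pieces from one donor, cut to 20 mm discs. Each disc got 15–20 prick wounds and 100 μl of 10^6 conidia/ml. Discs sat in a Franz diffusion cell at 32°C over isotonic NaCl for up to 4 days. Drug was applied at ED50, ED90 or 2× ED90, three pieces per condition. Biopsies were cryosectioned and Uvitex 2B-stained; hyphal area per section was measured by fluorescence.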

[8] = test system: Colletotrichum graminicola; test: Fungicidal activity against tebuconazole-nonadapted wild type Colletotrichum graminicola CgM2 infected in excised human skin assessed as inhibition of invasive colonized hyphal growth at epidermis at ED90 after 4 days by Uvitex-2B staining-based fluorescence microscopy; type: functional, organism-based; outline: as §4
[9] = test system: Colletotrichum graminicola; test: Fungicidal activity against tebuconazole-adapted wild type Colletotrichum graminicola CgM2 infected in excised human skin assessed as inhibition of invasive colonized hyphal growth at dermis at twofold ED90 after 4 days by Uvitex-2B staining-based fluorescence microscopy; type: functional, organism-based; outline: as §4
[10] = test system: Colletotrichum graminicola; test: Fungicidal activity against tebuconazole-adapted wild type Colletotrichum graminicola CgM2 infected in excised human skin assessed as inhibition of invasive colonized hyphal growth at hypodermis at ED50 after 4 days by Uvitex-2B staining-based fluorescence microscopy; type: functional, organism-based; outline: as §4
[11] = test system: Colletotrichum graminicola; test: Fungicidal activity against tebuconazole-nonadapted wild type Colletotrichum graminicola CgM2 infected in excised human skin assessed as inhibition of invasive colonized hyphal growth at hypodermis at twofold ED90 after 4 days by Uvitex-2B staining-based fluorescence microscopy; type: functional, organism-based; outline: as §4
[12] = test system: Colletotrichum graminicola; test: Fungicidal activity against tebuconazole-nonadapted wild type Colletotrichum graminicola CgM2 infected in excised human skin assessed as inhibition of invasive colonized hyphal growth at dermis at ED90 after 4 days by Uvitex-2B staining-based fluorescence microscopy; type: functional, organism-based; outline: as §4
[13] = test system: Colletotrichum graminicola; test: Fungicidal activity against tebuconazole-adapted wild type Colletotrichum graminicola CgM2 infected in excised human skin assessed as inhibition of invasive colonized hyphal growth at hypodermis at ED90 after 4 days by Uvitex-2B staining-based fluorescence microscopy; type: functional, organism-based; outline: as §4
[14] = test system: Colletotrichum graminicola; test: Fungicidal activity against tebuconazole-nonadapted wild type Colletotrichum graminicola CgM2 infected in excised human skin assessed as inhibition of invasive colonized hyphal growth at dermis at twofold ED90 after 4 days by Uvitex-2B staining-based fluorescence microscopy; type: functional, organism-based; outline: as §4
[15] = test system: Colletotrichum graminicola; test: Fungicidal activity against tebuconazole-adapted wild type Colletotrichum graminicola CgM2 infected in excised human skin assessed as inhibition of invasive colonized hyphal growth at epidermis at ED90 after 4 days by Uvitex-2B staining-based fluorescence microscopy; type: functional, organism-based; outline: as §4
[16] = test system: Colletotrichum graminicola; test: Fungicidal activity against tebuconazole-nonadapted wild type Colletotrichum graminicola CgM2 infected in excised human skin assessed as inhibition of invasive colonized hyphal growth at dermis at ED50 after 4 days by Uvitex-2B staining-based fluorescence microscopy; type: functional, organism-based; outline: as §4
[17] = test system: Colletotrichum graminicola; test: Fungicidal activity against tebuconazole-nonadapted wild type Colletotrichum graminicola CgM2 infected in excised human skin assessed as inhibition of invasive colonized hyphal growth at epidermis at twofold ED90 after 4 days by Uvitex-2B staining-based fluorescence microscopy; type: functional, organism-based; outline: as §4
[18] = test system: Colletotrichum graminicola; test: Fungicidal activity against tebuconazole-adapted wild type Colletotrichum graminicola CgM2 infected in excised human skin assessed as inhibition of invasive colonized hyphal growth at dermis at ED90 after 4 days by Uvitex-2B staining-based fluorescence microscopy; type: functional, organism-based; outline: as §4
[19] = test system: Colletotrichum graminicola; test: Fungicidal activity against tebuconazole-adapted wild type Colletotrichum graminicola CgM2 infected in excised human skin assessed as inhibition of invasive colonized hyphal growth at epidermis at twofold ED90 after 4 days by Uvitex-2B staining-based fluorescence microscopy; type: functional, organism-based; outline: as §4
[20] = test system: Colletotrichum graminicola; test: Fungicidal activity against tebuconazole-nonadapted wild type Colletotrichum graminicola CgM2 infected in excised human skin assessed as inhibition of invasive colonized hyphal growth at hypodermis at ED50 after 4 days by Uvitex-2B staining-based fluorescence microscopy; type: functional, organism-based; outline: as §4
[21] = test system: Colletotrichum graminicola; test: Fungicidal activity against tebuconazole-adapted wild type Colletotrichum graminicola CgM2 infected in excised human skin assessed as inhibition of invasive colonized hyphal growth at epidermis at ED50 after 4 days by Uvitex-2B staining-based fluorescence microscopy; type: functional, organism-based; outline: as §4
[22] = test system: Colletotrichum graminicola; test: Fungicidal activity against tebuconazole-nonadapted wild type Colletotrichum graminicola CgM2 infected in excised human skin assessed as inhibition of invasive colonized hyphal growth at hypodermis at ED90 after 4 days by Uvitex-2B staining-based fluorescence microscopy; type: functional, organism-based; outline: as §4
[23] = test system: Colletotrichum graminicola; test: Fungicidal activity against tebuconazole-adapted wild type Colletotrichum graminicola CgM2 infected in excised human skin assessed as inhibition of invasive colonized hyphal growth at hypodermis at twofold ED90 after 4 days by Uvitex-2B staining-based fluorescence microscopy; type: functional, organism-based; outline: as §4
[24] = test system: Colletotrichum graminicola; test: Fungicidal activity against tebuconazole-nonadapted wild type Colletotrichum graminicola CgM2 infected in excised human skin assessed as inhibition of invasive colonized hyphal growth at epidermis at ED50 after 4 days by Uvitex-2B staining-based fluorescence microscopy; type: functional, organism-based; outline: as §4

| Compound | ED90 [1] [µg/mL] | EC50 [1] [µg/mL] | ED90 [2] [µg/mL] | EC50 [2] [µg/mL] | further results |
| --- | --- | --- | --- | --- | --- |
| C[C@@H](c1ncncc1F)[C@](O)(Cn1cncn1)c1ccc(F)cc1F [VORICONAZOLE] | 0.228 (≈ 0.653 µM) | 0.018 (≈ 0.0515 µM) | 1.328 (≈ 3.8 µM) | 0.045 (≈ 0.129 µM) | – |
| NYSTATIN | 2.41 | – | 0.896 | – | ED50 [1]: 0.03 µg/mL; ED50 [2]: 0.023 µg/mL |
| COC1=CC(=O)C[C@@H](C)[C@]12Oc1c(Cl)c(OC)cc(OC)c1C2=O [GRISEOFULVIN] | 5.503 (≈ 15.6 µM) | 0.607 (≈ 1.72 µM) | 5.839 (≈ 16.6 µM) | 0.051 (≈ 0.145 µM) | – |
| CCCN(CCOc1c(Cl)cc(Cl)cc1Cl)C(=O)n1ccnc1 [PROCHLORAZ] | 0.087 (≈ 0.231 µM) | 0.004 (≈ 0.0106 µM) | 0.72 (≈ 1.91 µM) | 0.011 (≈ 0.0292 µM) | fold change (FC) [3]: 2.75; fold change (FC) [4]: 8 |
| Clc1ccccc1C(c1ccccc1)(c1ccccc1)n1ccnc1 [CLOTRIMAZOLE] | 2.44 (≈ 7.08 µM) | 0.128 (≈ 0.371 µM) | 6.485 (≈ 18.8 µM) | 0.145 (≈ 0.42 µM) | – |
| Cc1cccc(N(C)C(=S)Oc2ccc3ccccc3c2)c1 [TOLNAFTATE] | 104.107 (≈ 339 µM) | 0.582 (≈ 1.89 µM) | 98.71 (≈ 321 µM) | 0.537 (≈ 1.75 µM) | – |
| Clc1ccc(COC(Cn2ccnc2)c2ccc(Cl)cc2Cl)c(Cl)c1 (stereo unspecified) [MICONAZOLE] | 1.327 (≈ 3.19 µM) | 0.028 (≈ 0.0673 µM) | 4.386 (≈ 10.5 µM) | 0.048 (≈ 0.115 µM) | – |
| C[C@@H]1[C@H](O)[C@@H](C)/C=C/C=C/C=C/C=C/C=C/C=C/C=C/[C@H](O[C@@H]2O[C@H](C)[C@@H](O)[C@H](N)[C@@H]2O)C[C@@H]2O[C@](O)(C[C@@H](O)C[C@@H](O)[C@H](O)CC[C@@H](O)C[C@@H](O)CC(=O)O[C@H]1C)C[C@H](O)[C@H]2C(=O)O [AMPHOTERICIN B] | 2.147 (≈ 2.32 µM) | 0.03 (≈ 0.0325 µM) | 0.873 (≈ 0.945 µM) | 0.007 (≈ 0.00758 µM) | – |
| CC(C)(C)C(O)(CCc1ccc(Cl)cc1)Cn1cncn1 (stereo unspecified) [TEBUCONAZOLE] | 0.504 (≈ 1.64 µM) | 0.059 (≈ 0.192 µM) | 13.534 (≈ 44 µM) | 0.423 (≈ 1.37 µM) | fold change (FC) [3]: 7; Activity [5]: Active; fold change (FC) [4]: 27; Activity [6]: inactive |
| Cc1cc(C2CCCCC2)n(O)c(=O)c1.NCCO [CICLOPIROX OLAMINE] | 64.842 | 9.83 | 54.616 | 3.67 | – |
| c1ccc(-c2ccc(C(c3ccccc3)n3ccnc3)cc2)cc1 (stereo unspecified) [BIFONAZOLE] | 1.958 (≈ 6.31 µM) | 0.148 (≈ 0.477 µM) | 4.892 (≈ 15.8 µM) | 0.33 (≈ 1.06 µM) | Activity [7]: inactive; Activity [8]: Active; Activity [9]: inactive; Activity [10]: inactive; Activity [11]: Active; Activity [12]: Active; Activity [13]: inactive; Activity [14]: Active; Activity [15]: inactive; Activity [16]: Active; Activity [17]: Active; Activity [18]: inactive; Activity [19]: inactive; Activity [20]: Active; Activity [21]: inactive; Activity [22]: Active; Activity [23]: inactive; Activity [24]: Active |
| CCC(C)n1ncn(-c2ccc(N3CCN(c4ccc(OCC5COC(Cn6cncn6)(c6ccc(Cl)cc6Cl)O5)cc4)CC3)cc2)c1=O (stereo unspecified) [ITRACONAZOLE] | 1.351 (≈ 1.91 µM) | 0.007 (≈ 0.00992 µM) | 8.848 (≈ 12.5 µM) | 0.014 (≈ 0.0198 µM) | – |
| CO/C=C(/C(=O)OC)c1ccccc1COc1cccc(C(F)(F)F)n1 [PICOXYSTROBIN] | 0.148 (≈ 0.403 µM) | 0.006 (≈ 0.0163 µM) | 1.041 (≈ 2.83 µM) | 0.026 (≈ 0.0708 µM) | fold change (FC) [3]: 4; fold change (FC) [4]: 7 |
| CC(=O)N1CCN(c2ccc(OCC3COC(Cn4ccnc4)(c4ccc(Cl)cc4Cl)O3)cc2)CC1 (stereo unspecified) [KETOCONAZOLE] | 1.492 (≈ 2.81 µM) | 0.115 (≈ 0.216 µM) | 12.419 (≈ 23.4 µM) | 0.552 (≈ 1.04 µM) | – |
| CCC(C)(C)c1ccc(CC(C)CN2C[C@@H](C)O[C@@H](C)C2)cc1 (stereo partly specified) [AMOROLFINE] | 0.347 (≈ 1.09 µM) | 0.03 (≈ 0.0945 µM) | 0.36 (≈ 1.13 µM) | 0.023 (≈ 0.0724 µM) | – |
